Screening data from PubChem.
Compounds with a hit are over-represented: about 3.3% of the library has one in this group of screens.
ABCB6 inh MLPCN – inhibitors of human ABC transporter ABCB6. AID 602162. actives 0.19% (n = 360,000). fluorescence ratio to DMSO, % at 10 µM. Q9NP58. K562-ABCB6 porphyrin accumulation, flow cytometry, 1 h; stronger effect = lower value;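 active = fluorescence ratio to DMSO below 75%, the collection mean minus 3 SD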;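 also: signal is porphyrin accumulated inside mitochondria; 100% equals median channel fluorescence of DMSO control wells; lower ratio means ABCB6 inhibition with less porphyrin fluorescence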
FXN GAA850 act – increases GAA850 frataxin promoter reporter activity; HEK293 lucGAA850 FXN promoter luciferase reporter, 24 h; percent of 10 µM SAHA response; activation, % at 6 µM; actives 0.56% (n = 360,000);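 active = activation above the average of all compounds screened plus 3 SD, cutoff fixed separately per campaign, cut at about 7.5% in these data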;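 also: 0% = DMSO wells and 100% = 10 µM SAHA wells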
STAT3 act – increases IL-6 driven STAT3 reporter signal | actives 0.91% (n = 190,000) | U3A cells, IL-6 STAT3-luciferase reporter, luminescence; 100% = signal with IL-6 EC80 alone | activation (% of control), % at 5.6 µM | AID 871;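 active = activation above the screen-wide mean of compound activation plus 3 SD, cut at about 130% in these data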;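 also: 0% = background luminescence of wells with medium and substrate only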
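Detection: reporter luminescence signal / Assay system: STAT1-lacking human U3A cells, STAT3 luciferase reporter / Incubation: compound pre-incubation 1 h before IL-6, then 6 h stimulation at 37 °C / Control set: IL-6-only high control / Read-out: % activation relative to IL-6 control / Probe or stimulus: Interleukin-6, 33 ng/mL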
AHR act – human AHR activation; actives 2.5% (n = 320,000); AID 2796; AHR-responsive luciferase reporter cells, luminescence; P35869; activation, % at 5 µM; in the data active = activation above about 47%;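 also: 0% = vehicle wells and 100% = reference agonist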
Target sequence (P35869 whole entry, looked up): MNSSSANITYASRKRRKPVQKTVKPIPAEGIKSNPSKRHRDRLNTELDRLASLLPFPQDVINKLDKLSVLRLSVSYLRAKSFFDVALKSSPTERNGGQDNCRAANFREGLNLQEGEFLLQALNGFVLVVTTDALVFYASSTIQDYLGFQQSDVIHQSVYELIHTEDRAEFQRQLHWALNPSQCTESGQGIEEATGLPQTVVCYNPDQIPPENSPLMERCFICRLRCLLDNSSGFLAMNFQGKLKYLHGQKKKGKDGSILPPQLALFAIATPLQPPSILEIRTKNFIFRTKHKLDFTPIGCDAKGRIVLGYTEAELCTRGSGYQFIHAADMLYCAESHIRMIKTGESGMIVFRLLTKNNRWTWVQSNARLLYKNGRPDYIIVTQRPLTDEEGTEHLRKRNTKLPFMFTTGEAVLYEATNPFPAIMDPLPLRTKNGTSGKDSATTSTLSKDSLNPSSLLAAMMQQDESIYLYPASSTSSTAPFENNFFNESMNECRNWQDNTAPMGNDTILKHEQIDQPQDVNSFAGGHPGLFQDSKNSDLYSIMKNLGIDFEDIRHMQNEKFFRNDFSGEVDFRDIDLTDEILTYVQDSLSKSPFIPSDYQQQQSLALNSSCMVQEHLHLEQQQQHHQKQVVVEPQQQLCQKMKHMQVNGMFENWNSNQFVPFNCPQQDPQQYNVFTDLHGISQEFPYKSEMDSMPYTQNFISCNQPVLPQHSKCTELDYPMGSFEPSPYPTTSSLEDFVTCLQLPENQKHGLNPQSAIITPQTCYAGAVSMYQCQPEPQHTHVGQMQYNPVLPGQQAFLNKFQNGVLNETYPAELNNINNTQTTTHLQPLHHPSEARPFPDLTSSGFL
AHR act cf – human AHR activation, confirmation; AID 2845; actives 87% (n = 2,300); activation, % at 9 µM; shares compounds with AHR act; human cells, AHR-responsive luciferase reporter, luminescence; in the data active = activation above about 49%;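 also: HepG2 hepatoma cells carrying a DRE-driven firefly luciferase reporter; 0% = vehicle wells and 100% = reference agonist wells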
PXR act counter – PXR activation, counter-screen for AHR activators. shares compounds with AHR act. actives 88% (n = 2,300). activation, % at 11.6 µM. AID 434939. cell-based PXR reporter, luciferase luminescence; in the data active = activation above about 11%;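 also: human hepatoma DPX-2 cells expressing full-length human PXR; 0% = DMSO and 100% = reference agonist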
Numbers without * were called inactive.

For COc1ccc2c(c1)-c1c(sn(-c3ccccc3)c1=S)C(C)(C)N2 the results were ABCB6 inh MLPCN 96, FXN GAA850 act 4, STAT3 act 97 and AHR act 4.
`COc1c2ccoc2c(OC[C@@H](O)C(C)(C)OC)c2oc(=O)ccc12` gave ABCB6 inh MLPCN 100, FXN GAA850 act 0, STAT3 act 96, AHR act 102*, AHR act cf 69* and PXR act counter 80*.
For COc1ccc(/C=N/Nc2snc(SC)c2C#N)cc1OC the results were ABCB6 inh MLPCN 102, FXN GAA850 act 5, STAT3 act 104, AHR act 84*, AHR act cf 137* and PXR act counter 25*.
c1coc(C2Nc3ccccc3-c3nc4ccccc4n32)c1 (stereo not drawn) was read as ABCB6 inh MLPCN 94, FXN GAA850 act 2, STAT3 act 101, AHR act 129*, AHR act cf 49* and PXR act counter 71*.
COc1ccccc1-c1nc(C#N)c(N2CCCCCC2)o1 was read as ABCB6 inh MLPCN 99, FXN GAA850 act 3, STAT3 act 101, AHR act 83*, AHR act cf 79* and PXR act counter 108*.
For O=C(c1nc2ccc(Cl)cn2c1CN1CCC[C@H]1CO)N1CCCCCCC1 the results were ABCB6 inh MLPCN 106, FXN GAA850 act 2 and AHR act 2.
`COc1ccc(OC)c(Nc2nc(NCCO)c3ccccc3n2)c1` gave ABCB6 inh MLPCN 95, FXN GAA850 act 0, AHR act 88*, AHR act cf 85* and PXR act counter 35*.
Cc1cc(Cl)ccc1NC(=S)NCC(O)c1ccccc1 (stereo not drawn) was read as ABCB6 inh MLPCN 98, FXN GAA850 act 3 and AHR act 1.
Screening Fc1ccc2cnc(-c3cccnc3)cc2c1 returned ABCB6 inh MLPCN 103, FXN GAA850 act 1, AHR act 89*, AHR act cf 87* and PXR act counter 26*.
Screening c1ccc(-c2nn3c(Cn4nnc5ccccc54)nnc3s2)nc1 returned ABCB6 inh MLPCN 99, FXN GAA850 act 2, STAT3 act 99 and AHR act 12.
`c1ccc2c(c1)nc(N1CCCCCC1)c1ccccc12` gave ABCB6 inh MLPCN 95, FXN GAA850 act 2 and AHR act 0.
For COc1ccc([C@@H]2C[C@@H](c3ccccc3)Oc3c(C)ccc(C(C)C)c32)cc1 the results were AHR act 3.
`Cc1nn(-c2ccccc2)c2c1C1(C(=O)N(C)c3ccccc31)C(C#N)=C(N)O2` (stereo not drawn) gave ABCB6 inh MLPCN 97, FXN GAA850 act 2, STAT3 act 122 and AHR act 19.
`N#CC1C(=O)NC(=O)C(C#N)C12CCCc1sccc12` (stereo not drawn) gave ABCB6 inh MLPCN 102 and FXN GAA850 act 1.
Screening CC(=O)Nc1nc(-c2ccc(-c3ccccc3)cc2)cs1 returned ABCB6 inh MLPCN 97 and FXN GAA850 act 2.
`N/C(=N\OC(=O)c1ccc(Cl)cc1[N+](=O)[O-])c1ccccn1` gave ABCB6 inh MLPCN 99, FXN GAA850 act 3, AHR act 146*, AHR act cf 53* and PXR act counter 13*.
`Cc1ccc(C)c(/C=C/C(=O)c2ccccc(=O)c2O)c1` gave ABCB6 inh MLPCN 98, FXN GAA850 act 4, STAT3 act 101 and AHR act 4.
`CCc1ccc(C(=O)CN(C#N)c2nc(C)cc(C)n2)cc1` gave ABCB6 inh MLPCN 87, FXN GAA850 act 3, STAT3 act 93, AHR act 85*, AHR act cf 63* and PXR act counter 19*.
For Cc1cc2oc(C(=O)NCc3ccncc3)c(C)c2cc1C the results were ABCB6 inh MLPCN 98, FXN GAA850 act 1, STAT3 act 95, AHR act 89*, AHR act cf 50* and PXR act counter 28*.
O=C(CCC(=O)NNc1nc2ccccc2c2nc(-c3ccccc3)nn12)NCCCN1CCOCC1 was read as ABCB6 inh MLPCN 103, FXN GAA850 act 4, STAT3 act 109, AHR act 84*, AHR act cf 91* and PXR act counter 16*.
`CC(C)(C)NC(=O)NC(=O)COC(=O)C1CCN(S(=O)(=O)c2cccs2)CC1` gave ABCB6 inh MLPCN 100, FXN GAA850 act 0 and AHR act 2.
Screening CC1CCCCC1NC(=O)CCN1C(=O)C2C3C=CC(C3)C2C1=O (stereo not drawn) returned ABCB6 inh MLPCN 98, FXN GAA850 act -1 and AHR act -3.
Screening Cn1c(C(O)c2ccc(Cl)cc2)nc(Cl)c1Cl (stereo not drawn) returned ABCB6 inh MLPCN 95, FXN GAA850 act -1, STAT3 act 110, AHR act 88*, AHR act cf 114* and PXR act counter 71*.
CCn1cnc2cc(NCc3ccc(C)cc3)ccc21 was read as ABCB6 inh MLPCN 105, FXN GAA850 act 1, STAT3 act 100 and AHR act 34.
For O=C(NCCc1ccccc1)c1n[nH]c2ccccc12 the results were ABCB6 inh MLPCN 82, FXN GAA850 act 4, STAT3 act 93, AHR act 101*, AHR act cf 103* and PXR act counter 71*.
`Cc1ccc(C(=O)Nc2nnc(Cc3ccccc3)s2)cc1` gave ABCB6 inh MLPCN 100, FXN GAA850 act 1 and AHR act 4.
For O=C(Nc1ccc2c(c1)OCO2)c1ccc(Br)c(S(=O)(=O)N2CCCC2)c1 the results were ABCB6 inh MLPCN 99, FXN GAA850 act 1, STAT3 act 73, AHR act 87*, AHR act cf 47 and PXR act counter 154*.
`CCn1cnc2cc(NCc3ccc(Br)cc3)ccc21` gave AHR act 107*, AHR act cf 113* and PXR act counter 46*.
C=CCOc1c(Br)cc(/C=N/NC(N)=O)cc1OC was read as ABCB6 inh MLPCN 95, FXN GAA850 act 3, STAT3 act 82, AHR act 89*, AHR act cf 112* and PXR act counter 25*.
For CC1=CC(=O)c2ccccc2C1=O the results were ABCB6 inh MLPCN 103, FXN GAA850 act -2, STAT3 act 118 and AHR act 22.
`CCn1c(=O)cc(OCC(=O)NCc2ccc(C)o2)c2ccccc21` gave ABCB6 inh MLPCN 89, FXN GAA850 act 1, STAT3 act 96, AHR act 96*, AHR act cf 46 and PXR act counter 25*.
For COc1ccccc1/C=C/C(=O)OCC(=O)N1CCCCC1 the results were ABCB6 inh MLPCN 96, FXN GAA850 act 3 and AHR act 0.
